Measured values reported in ChEMBL document CHEMBL1146231, “Novel semisynthetic derivative of antibiotic Eremomycin active against drug-resistant gram-positive pathogens including Bacillus anthracis” (J Med Chem, 2007).
≈ marks a conversion by molar mass, not a printed value. Calls of active or inactive are those of the source. The calls are words filed in the database; no cut-off is given here.

Legend:
Staphylococcus aureus [1] = experiment: Antimicrobial activity against glycopeptide intermediate resistant Staphylococcus aureus 3798 isolate; type: functional
Method in brief: (§1)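 MICs were run by broth microdilution as recommended by NCCLS, in cation-adjusted Mueller-Hinton broth. Compound was serially diluted 2-fold, over a final range of 64 to 0.03 µg/mL after inoculation.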

[2] = test system: Staphylococcus haemolyticus; experiment: Antimicrobial activity against Staphylococcus haemolyticus 602 isolate; type: functional; method in brief: as §1
Enterococcus faecalis [3] = experiment: Antimicrobial activity against vancomycin-susceptible Enterococcus faecalis Enfa_29212 isolate; type: functional; method in brief: as §1
Staphylococcus aureus [4] = experiment: Antimicrobial activity against methicillin-resistant Staphylococcus aureus Stau_HIP5827 isolate; type: functional; method in brief: as §1
Enterococcus faecalis [5] = experiment: Antimicrobial activity against vancomycin-resistant Enterococcus faecalis Enfa_t29862 isolate; type: functional; method in brief: as §1
Escherichia coli = experiment: Antimicrobial activity against Escherichia coli Esco_25922 isolate; type: functional
Staphylococcus aureus [6] = experiment: Antimicrobial activity against glycopeptide intermediate resistant Staphylococcus aureus 3793 isolate; type: functional; method in brief: as §1
Enterococcus faecium [7] = experiment: Antimicrobial activity against vancomycin-resistant Enterococcus faecium 569 isolate; type: functional; method in brief: as §1
Enterococcus faecalis [8] = experiment: Antimicrobial activity against vancomycin-resistant Enterococcus faecalis Enfa_vre-2 isolate; type: functional; method in brief: as §1
Enterococcus faecalis [9] = experiment: Antimicrobial activity against vancomycin-resistant Enterococcus faecalis 560 isolate; type: functional; method in brief: as §1
Enterococcus faecalis [10] = experiment: Antimicrobial activity against vancomycin-susceptible Enterococcus faecalis 559 isolate; type: functional; method in brief: as §1
[11] = test system: Staphylococcus epidermidis; experiment: Antimicrobial activity against Staphylococcus epidermidis 533 isolate; type: functional; method in brief: as §1
Enterococcus faecium [12] = experiment: Antimicrobial activity against vancomycin-susceptible Enterococcus faecium 568 isolate; type: functional; method in brief: as §1
Mus musculus [13] = experiment: Survival of BALB/c mouse infected with Staphylococcus aureus PGO#172 assessed as mortality at 50 mg/kg, iv; type: functional, organism-based; parameters: dose 50 mg/kg
Method in brief: (§2)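 Mice received a lethal dose of S. aureus PGO#172 (ATCC#29213) by intraperitoneal injection. They were treated with an iv bolus at 1, 5, 10, 25 or 50 mg/kg, in groups of five. Mortality was the endpoint, and ED50 was derived from the dose-response.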

Bacillus anthracis [14] = experiment: Protection against Bacillus anthracis challenged BALB/c mouse at 50 mg/kg, iv; type: functional, organism-based; parameters: dose 50 mg/kg
Mus musculus [15] = experiment: Survival of BALB/c mouse infected with Staphylococcus aureus PGO#172 assessed as mortality at 1 mg/kg, iv; type: functional, organism-based; parameters: dose 1 mg/kg; method in brief: as §2
Bacillus anthracis [16] = experiment: Protection against Bacillus anthracis challenged BALB/c mouse at 25 mg/kg, iv; type: functional, organism-based; parameters: dose 25 mg/kg

SMILES	MIC (Staphylococcus aureus [1]) [µg/mL]	MIC [2] [µg/mL]	MIC (Enterococcus faecalis [3]) [µg/mL]	MIC (Staphylococcus aureus [4]) [µg/mL]	MIC (Enterococcus faecalis [5]) [µg/mL]	MIC (Escherichia coli) [µg/mL]	MIC (Staphylococcus aureus [6]) [µg/mL]	MIC (Enterococcus faecium [7]) [µg/mL]	MIC (Enterococcus faecalis [8]) [µg/mL]	MIC (Enterococcus faecalis [9]) [µg/mL]	MIC (Enterococcus faecalis [10]) [µg/mL]	MIC [11] [µg/mL]	MIC (Enterococcus faecium [12]) [µg/mL]	Activity (Mus musculus [13])	Activity (Bacillus anthracis [14])	Activity (Mus musculus [15])	Activity (Bacillus anthracis [16])
CN[C@H](CC(C)C)C(=O)N[C@H]1C(=O)N[C@@H](CC(N)=O)C(=O)N[C@H]2C(=O)N[C@H]3C(=O)N[C@H](C(=O)N[C@H](C(=O)O)c4cc(O)cc(O)c4-c4cc3ccc4O)[C@H](O)c3ccc(c(Cl)c3)Oc3cc2cc(c3O[C@@H]2O[C@H](CO)[C@@H](O)[C@H](O)[C@H]2O[C@H]2C[C@](C)(N)[C@H](O)[C@H](C)O2)Oc2ccc(cc2Cl)[C@H]1O [VANCOMYCIN]	8 (≈ 5.52 µM)	2 (≈ 1.38 µM)	2 (≈ 1.38 µM)	8 (≈ 5.52 µM)	> 64	> 50	16 (≈ 11 µM)	> 128	> 64	> 128	1 (≈ 0.69 µM)						
CN[C@H](CC(C)C)C(=O)N[C@H]1C(=O)N[C@@H](CC(N)=O)C(=O)N[C@H]2C(=O)N[C@H]3C(=O)N[C@H](C(=O)N[C@H](C(=O)NC4C5CC6CC(C5)CC4C6)c4cc(O)cc(O)c4-c4cc3ccc4O)[C@H](O)c3ccc(c(Cl)c3)Oc3cc2cc(c3O[C@H]2O[C@@H](CO)[C@H](O)[C@@H](O)[C@@H]2O[C@H]2C[C@@](C)(N)C(O)[C@@H](C)O2)Oc2ccc(cc2Cl)[C@H]1O (some centres undefined)	4 (≈ 2.53 µM)	1 (≈ 0.632 µM)					4 (≈ 2.53 µM)	64 (≈ 40.4 µM)		64 (≈ 40.4 µM)	0.5 (≈ 0.316 µM)	1 (≈ 0.632 µM)	0.5 (≈ 0.316 µM)				
CN[C@H](CC(C)C)C(=O)N[C@H]1C(=O)N[C@@H](CC(N)=O)C(=O)N[C@H]2C(=O)N[C@H]3C(=O)N[C@H](C(=O)N[C@H](C(=O)O)c4cc(O)cc(O)c4-c4cc3ccc4O)[C@H](O[C@@H]3C[C@@](C)(N)[C@H](O)[C@@H](C)O3)c3ccc(cc3)Oc3cc2cc(c3O[C@H]2O[C@@H](CO)[C@H](O)[C@@H](O)[C@@H]2O[C@H]2C[C@](C)(N)[C@@H](O)[C@H](C)O2)Oc2ccc(cc2Cl)[C@H]1O [EREMOMYCIN]	8 (≈ 5.13 µM)	0.25 (≈ 0.16 µM)					8 (≈ 5.13 µM)	> 128		> 128	0.5 (≈ 0.321 µM)	0.25 (≈ 0.16 µM)	0.5 (≈ 0.321 µM)				
CN[C@H](CC(C)C)C(=O)N[C@H]1C(=O)N[C@@H](CC(N)=O)C(=O)N[C@H]2C(=O)N[C@H]3C(=O)N[C@H](C(=O)N[C@@H](C(=O)NC45CC6CC(CC(C6)C4)C5)c4cc(O)cc(O)c4-c4cc3ccc4O)[C@H](O[C@@H]3C[C@@](C)(N)[C@H](O)[C@@H](C)O3)c3ccc(cc3)Oc3cc2cc(c3O[C@H]2O[C@@H](CO)[C@H](O)[C@@H](O)[C@@H]2O[C@H]2C[C@](C)(N)[C@@H](O)[C@H](C)O2)Oc2ccc(cc2Cl)[C@H]1O														Active	Active	inactive	Active
CN[C@H](CC(C)C)C(=O)N[C@H]1C(=O)N[C@@H](CC(N)=O)C(=O)N[C@H]2C(=O)N[C@H]3C(=O)N[C@H](C(=O)N[C@H](C(=O)NCC4C5CC6CC(C5)CC4C6)c4cc(O)cc(O)c4-c4cc3ccc4O)[C@H](O[C@@H]3C[C@@](C)(N)[C@H](O)[C@@H](C)O3)c3ccc(cc3)Oc3cc2cc(c3O[C@H]2O[C@@H](CO)[C@H](O)[C@@H](O)[C@@H]2O[C@H]2C[C@](C)(N)[C@@H](O)[C@H](C)O2)Oc2ccc(cc2Cl)[C@H]1O (some centres undefined)	2 (≈ 1.17 µM)	0.5 (≈ 0.293 µM)					1 (≈ 0.586 µM)	16 (≈ 9.38 µM)		16 (≈ 9.38 µM)	1 (≈ 0.586 µM)	0.5 (≈ 0.293 µM)	0.5 (≈ 0.293 µM)				
